Measured values pooled from the literature.
Lines come from different studies, so protocols differ.
Cell line: HT-29

| SMILES | assay | conditions | IC50 |
| --- | --- | --- | --- |
| CC(=O)c1ccc(N=Nc2c(C(=O)O)cc(O)c(O)c2O)cc1 | cell growth or viability, MTT | – | 14.6 µM |
| CN1C(=O)/C(=N\NC(=O)c2cc3ccccc3[nH]2)c2cc(F)ccc21 | cell growth or viability | – | 8.92 µM |
| NCCCC[C@@H](N)C(=O)Nc1ccc(-n2nc(C(F)(F)F)cc2-c2ccc3c(ccc4ccccc43)c2)cc1 | cell growth or viability, MTT | 24 h | 3.2 µg/mL |
| Cc1ccc(-n2nc(C(C)(C)C)cc2NC(=O)Nc2ccc(OCCN3CCOCC3)c3ccccc23)cc1 | IL-8 release | 24 h | > 1.9 µM |
| C#Cc1cccc(Nc2ncnc3cc(OCCOC)c(OCCOC)cc23)c1 | cell growth or viability, MTT | – | 0.07 µM |
| CC(C)C[C@H](NC(=O)[C@H](Cc1ccccc1)NC(=O)c1cnccn1)B(O)O | cell growth or viability, ATP luminescence | – | 0.0098 µM |
| C1CCCC1.C1CCCC1.[Cl][W][Cl] | cell growth or viability, MTT | – | 10000 µM |
| C#C[C@@]1(O)[C@@H](CO)O[C@@H](n2ccc(N)nc2=O)[C@@H]1O | cell growth or viability, SRB | 72 h | 0.0094 µM |
| COc1ccc2c(c1)/C(=N/NC(=O)c1cc3ccccc3[nH]1)C(=O)N2C | cell growth or viability | – | 5.73 µM |
| COc1ccc(C(=O)O[C@@H]2CN3Cc4c(cc5c(c4OC)OCO5)[C@@]24C=C[C@H](OC)C[C@@H]34)cc1OC | cell growth or viability, WST-1 | – | > 10 µM |
| Cc1nc(Nc2ncc(C(=O)Nc3c(C)cccc3Cl)s2)cc(N2CCN(CCO)CC2)n1 | IL-8 release | 24 h | > 2.05 µM |
| CC[C@]1(O)C[C@H]2CN(CCc3c([nH]c4ccccc34)[C@@](C(=O)OC)(c3cc4c(cc3OC)N(C=O)[C@H]3[C@@](O)(C(=O)OC)[C@H](OC(C)=O)[C@]5(CC)C=CCN6CC[C@]43[C@@H]65)C2)C1 | cell growth or viability, fluorescence | 72 h | 0.0004 µM |
| CCN(CC)CCNC(=O)c1c(C)[nH]c(/C=C2\C(=O)Nc3ccc(F)cc32)c1C | cell growth or viability | – | 10.1 µM |
| CC(=O)O[C@H]1C(=O)[C@@]2(C)[C@H]([C@H](OC(=O)c3ccccc3)[C@]3(O)C[C@H](OC(=O)[C@H](O)[C@@H](NC(=O)c4ccccc4)c4ccccc4)C(C)=C1C3(C)C)[C@]1(OC(C)=O)CO[C@@H]1C[C@@H]2O | cell growth or viability | – | 0.0006 µM |
| CC(=O)c1ccc(/N=N/c2cc(/C=C/C(=O)O)ccc2O)cc1 | cell growth or viability, MTT | – | > 50 µM |
| CC[C@H](C)C(=O)O[C@H]1C[C@@H](C)C=C2C=C[C@H](C)[C@H](CC[C@@H]3C[C@@H](O)CC(=O)O3)[C@H]21 | cell growth or viability, SRB | 72 h | 7.26 µg/mL |
| NCC(=O)Nc1ccc(-n2nc(C(F)(F)F)cc2-c2ccc3c(ccc4ccccc43)c2)cc1 | cell growth or viability, MTT | 24 h | 3.6 µg/mL |
| O=C(O)C[C@H](O)C[C@H](O)/C=C/c1c(C2CC2)nc2ccccc2c1-c1ccc(F)cc1 | cell growth or viability, SRB | 72 h | 0.09 µg/mL |
| O=c1[nH]c(=O)n([C@H]2C[C@H](O)[C@@H](CO)O2)cc1F | cell growth or viability, SRB | 72 h | 0.056 µM |
| O=C1Nc2ccccc2/C1=N/NC(=O)c1cc2ccccc2[nH]1 | cell growth or viability | – | 19.7 µM |
| c1csc([I+]c2cccs2)c1 | cell growth or viability, trypan blue | 48 h | ~2.5 µM |
| COc1c(C)c(OS(=O)(=O)c2ccc3ccccc3c2)c(C)c(OS(=O)(=O)c2ccc3ccccc3c2)c1C(=O)/C=C/c1ccccc1 | cell growth or viability, SRB | 72 h | > 50 µM |
| O=C(O)c1cc(O)c(O)c(O)c1 | cell growth or viability, MTT | – | 16.3 µM |
| COc1c(C)c(OC)c2c(c1C)OC(c1ccccc1)CC2=O (stereo not shown) | cell growth or viability, SRB | 72 h | > 50 µM |
| CN1C(=O)/C(=N\NC(=O)c2cc3ccccc3[nH]2)c2cc(Cl)ccc21 | cell growth or viability | – | 5.67 µM |
| CCOc1cc(OCC)cc(C(=O)O[C@@H]2CN3Cc4c(cc5c(c4OC)OCO5)[C@@]24C=C[C@H](OC)C[C@@H]34)c1 | cell growth or viability, WST-1 | – | > 10 µM |
| O=C(N/N=C1\C(=O)N(c2ccccc2)c2ccccc21)c1cc2ccccc2[nH]1 | cell growth or viability | – | 6.34 µM |
| F[B-](F)(F)F.[Fe+3].c1cc[cH-]c1.c1cc[cH-]c1 | cell growth or viability, MTT | – | 180 µM |
